Assay outcomes (PubChem BioAssay)
IDE cell inh: inhibitors of human insulin-degrading enzyme in cells | HEK cells, FAbetaB cleavage, fluorescence polarization | inhibition, % at 5.59 µM | AID 434962 | hit rate 0.41% among 320,000;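 active = percent inhibition above the average of all tested compounds plus 3 SD, set per screening campaign, cut at about 16% in these data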;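 note: IDE supplied by intact live HEK cells; FP after avidin binding of uncleaved biotin substrate so inhibition keeps polarization high; 0% = DMSO wells and 100% = 60 µM reference IDE inhibitor Ii1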
HNF4A DNA FP: change in binding of human HNF4 alpha to DNA | P41235 | HNF4a-FITC DNA binding, fluorescence polarization, 1 h | activity change, % at 10 µM | hit rate 0.3% among 360,000; in the data active = activity change above about 30%, passing the limit was not always enough
CSN inh: CSN deneddylation inhibition | Q92905 | Purified CSN, SCF-Nedd8-OG deneddylation, fluorescence polarization | inhibition, % at 12.5 µM | hit rate 0.38% among 360,000;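 active = pattern-corrected inhibition above about 35%, with an unprinted fluorescence ratio check between 0.5 and 1.5, limit read from the data, passing the limit was not always enough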;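 note: 0% = enzyme with substrate and 100% = substrate without enzyme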
Target sequence (Q92905 whole entry, looked up, one chain of several): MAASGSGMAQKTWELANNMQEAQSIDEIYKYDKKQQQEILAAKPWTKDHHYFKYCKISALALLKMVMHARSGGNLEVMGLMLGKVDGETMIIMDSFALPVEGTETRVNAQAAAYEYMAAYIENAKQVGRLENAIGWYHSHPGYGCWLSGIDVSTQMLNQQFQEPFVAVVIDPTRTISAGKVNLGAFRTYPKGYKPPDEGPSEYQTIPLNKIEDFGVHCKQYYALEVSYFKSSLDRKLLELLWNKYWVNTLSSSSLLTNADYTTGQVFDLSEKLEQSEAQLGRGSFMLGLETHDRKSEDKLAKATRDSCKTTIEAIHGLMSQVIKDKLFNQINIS
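Assay system: purified human Csn5 enzyme expressed in HEK293T cells; measure: % inhibition; also added: SCFSkp2-Nedd8OG substrate at 10 nM final; technique: fluorescence polarization; times: reaction 90 min, room temperature; medium: Tris buffer pH 7.5, NaCl, DTT, Tween-20, trehalose, ovalbumin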
Rpn11 inh: blocks the human proteasome subunit Rpn11 | human 26S proteasome, Ub4-pepOG fluorescence polarization; 20S core pre-blocked with epoxomicin | AID 588493 | hit rate 0.59% among 360,000 | inhibition, % at 20 µM | O00487;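 active = inhibition at 20 µM, scaled to each plate's controls, above about 33%, limit read from the data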
TPT1 inhibitor: inhibitors of Candida albicans tRNA 2'-phosphotransferase TPT1. AID 1962. hit rate 0.81% among 300,000. recombinant caTPT1, FP RNA substrate dephosphorylation. inhibition, % at 5 µM;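 active = inhibition above the mean of all tested compounds plus 3 SD, set per screening campaign, cut at about 24% in these data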;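 note: plate controls were DMSO alone for no effect and ferristatin control at 100 nM for full effect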
IDE act: IDE (human) activation, cell-based; hit rate 0.073% among 340,000; HEK cells, FAbeta-B cleavage, fluorescence polarization; 0% vehicle, 100% cell-free pure enzyme wells; P14735; activation, % at 5.96 µM;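 active = activation above the mean of all tested compounds plus 3 SD, set per screening campaign, cut at about 17% in these data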
caTPT1 confirm: TPT1 (C. albicans) inhibition, confirmation | hit rate 74% among 2,400 | recombinant caTPT1, fluorescence polarization, RNase T1 coupled | AID 2149 | inhibition, % at 5 µM | shares compounds with TPT1 inhibitor;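 active = inhibition above the primary screen limit, the mean inhibition of all tested compounds plus 3 SD, cut at about 25% in these data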
RNase T1 inh: RNase T1 inhibition in TPT1 counter-screen; shares compounds with TPT1 inhibitor; RNase T1 cleavage, fluorescence polarization, 1536-well; inhibition, % at 5 µM; hit rate 83% among 2,400; AID 2153;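 active = inhibition above the solvent-only control well mean plus 3 SD, limit set per screening run, cut at about 23% in these data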;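 note: plate controls were DMSO wells with enzyme for no effect and wells without RNase T1 for full effect; inhibitors block cleavage so intact labeled substrate keeps polarization high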
Target sequence (P00651 whole entry, looked up): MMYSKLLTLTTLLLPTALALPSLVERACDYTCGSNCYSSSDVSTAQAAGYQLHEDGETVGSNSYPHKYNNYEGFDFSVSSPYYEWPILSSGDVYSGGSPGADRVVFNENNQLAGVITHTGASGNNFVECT
The depositor's hits bear a star; . = not tested or not shown; + = active, no number. Sampled rows, rich in hits. Any-hit rate of the full collection: about 1.7%.

SMILES	IDE cell inh	HNF4A DNA FP	CSN inh	Rpn11 inh	TPT1 inhibitor	IDE act	caTPT1 confirm	RNase T1 inh
CC1(C(=O)Nc2ccc3c(c2)OCCO3)CCC(=O)N1C1CCN(Cc2ccccc2)CC1 (stereo not given)	.	1	1	-8	.	.	.	.
CNC(=O)NC(=O)C(C)OC(=O)c1c2c(nc3ccccc13)/C(=C/c1cccs1)CC2 (stereo not given)	1	24	14	.	27*	-4	30*	42*
CCN(CC)c1ccc2cc(C(=O)NNC(=O)c3ccc(S(=O)(=O)N4CCCCC4)cc3)c(=O)oc2c1	0	14	17	.	49*	5	77*	86*
COc1ccc(C2=NN(C(=O)c3cccc([N+](=O)[O-])c3)C(c3cccc([N+](=O)[O-])c3)C2)cc1 (stereo not given)	2	1	2	-4	1	-2	.	.
O=C1c2ccccc2-c2cccc(NS(=O)(=O)c3ccc(C(F)(F)F)cc3)c21	8	18	35	.	42*	-21	47*	55*
CC(=O)c1ccccc1NCC(=O)Nc1ccc(C)cc1	2	-3	-1	0	+	1	18	29*
O=[N+]([O-])c1ccc(Cl)cc1Sc1cccc2cccnc12	-1	-2	0	-2	0	-2	.	.
CC(=O)Nc1ccc(S(=O)(=O)Nc2nc3ccccc3nc2Nc2ccc(N)cc2)cc1	13	40	83	.	77*	-11	62*	69*
COc1ccc(C2C(C#N)=C(N)N(c3sc4c(c3C#N)CCCC4)C3=C2C(=O)CC(C)(C)C3)cc1OC (stereo not given)	3	2	21	30	28*	-4	14	17
Cc1cc2c(cc1S(=O)(=O)CCC(=O)N(C)C1CCCCC1)OCC(=O)N2	-2	4	-3	-4	5	4	.	.
O=C(Nc1ccc(CSc2ccccc2)cc1)c1ccco1	-2	4	0	-1	-2	4	.	.
CC(=O)c1ccc(N2CCN(C(=O)/C=C/c3ccc(S(=O)(=O)N4CCOCC4)cc3)CC2)cc1	4	-3	-8	-3	2	0	.	.
COc1ccc(-c2csc3nc(C(C)(C)C)oc(=O)c23)cc1OC	-5	0	1	-3	-5	-5	.	.
O=C1CC(C(F)(F)C(F)(F)C(F)(F)C(F)F)=Nc2ccccc2N1	-5	6	-2	0	75*	1	9	14
CCN(CC)c1ccc2cc(C#N)c(=O)oc2c1	13	22	-12	7	46*	.	44*	58*
CCC(C)N1CCNCC1 (stereo not given)	2	-4	-2	3	33*	5	-1	4
COc1ccc(C2C(C#N)=C(N)SC(N)=C2C#N)cc1OC	13	116	37	.	103*	-15	71*	81*
COc1ccc(C2=NNC(c3cc(Cl)cc4c3OCOC4)C2)c(O)c1 (stereo not given)	0	.	.	.	37*	.	19	28*
Cc1[nH]nc2c1C(c1ccc(F)cc1)C(C#N)=C(N)O2 (stereo not given)	8	0	2	-1	1	1	.	.
CCCCNC(=O)Cc1ccc(C)cc1	6	4	-5	-3	2	-4	.	.
Cc1ccc(S(=O)(=O)Nn2cnnc2)cc1	4	-2	1	1	-3	1	.	.
COc1cc(SC)ccc1C(=O)OCC(=O)N1CCN(C(C)=O)CC1	-1	-4	-5	9	-2	2	.	.
COc1ccc(-n2c(=O)c(CCC(=O)N3CCN(c4cccc(OC)c4)CC3)nc3ccccc32)cc1	.	5	0	2	.	.	.	.
CNc1nc(N)c([N+](=O)[O-])c(Nc2ccccc2OC)n1	2	-3	2	-8	-1	4	.	.
